From PubChem BioAssay
Records with an inconclusive call do not appear.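 How the source made its calls, unless noted: active means RAM network inhibition above 8.4% in each of two replicates, 3 SD over the compound average; inconclusive means above 8.4% inhibition in only one replicate; inactive means 8.4% inhibition or less in each replicate.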

How the values were obtained:
[1] = S. cerevisiae growth inhibition in permissive medium (OD615), pilot counter-assay for S. cerevisiae lifespan shortening project, permissive growth control (AID 705;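 active means growth inhibition above 25% in both replicates, a cutoff set 3 SD above the mean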); conditions: OD615, 24 h, at 10 µM, active compounds read high
Summary of the method: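 System: S. cerevisiae with engineered DeaD lifespan system. Medium: SC raffinose/galactose permissive medium. Doses: single compound dose of 10 µM, 0.25% DMSO final. Schedule: 24 h exposure, 30 °C. Measured by: OD615 turbidity read. Read-out: growth inhibition.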

[2] = S. cerevisiae growth inhibition in restrictive medium, OD615, pilot screen, restrictive growth control, yeast lifespan reduction project (AID 706;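 active means growth inhibition above a set limit, 3 SD over mean compound inhibition, in both replicates, cut at about 43% in these data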;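 further: modified DeaD lifespan yeast strain shifted to restrictive glucose medium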); conditions: OD615, 48 h, at 10 µM, active compounds read high
Summary of the method: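 Assay system – genetically modified Saccharomyces cerevisiae, DeaD replicative lifespan assay strain · Medium – CSMM-D glucose medium · Doses – 10 µM compound, 0.25% DMSO · Times – 4 h pre-incubation, 48 h exposure at 30 °C · Signal – optical density at 615 nm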

[3] = doxorubicin toxicity protection in MRP-1 cells – H69AR cells, CellTiter-Glo, duplicate, MRP-1 activator project, pilot screen (AID 807;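 active means viability increase at or above a cutoff of the median across tested compounds plus 3 SD, cut at about 8.5% in these data, passing the limit was not always enough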;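 further: compound pretreatment 18-22 h then 72 h combined with doxorubicin; 0% = doxorubicin alone and 100% = vehicle without doxorubicin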); conditions: H69AR viability with doxorubicin, CellTiter-Glo luminescence; at 10 µM; active compounds read high
[4] = viability of HCT116 without oncogenic beta-catenin – human colon tumor cells, pilot screen (AID 823;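 active means cell viability at or below a set limit in both duplicate runs, the limit being the all-compound median minus 4 SD, cut at about 23% in these data, passing the limit was not always enough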;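 further: 0% = wells killed by 20 µM Hyamine and 100% = untreated DMSO cell wells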); conditions: HCT116 beta-catenin knockout viability, CellTiter-Glo, 60 h; at 10 µM; active compounds read low
[5] = viability of PTEN-null HCT116 cells – cell-based, HCT116 clonal line, CellTiter-Glo, pilot screen (AID 824;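 active means viability at or below 27.92% in each of two runs, the all-compound median minus 4 SD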;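 further: 0% = 20 µM Hyamine control and 100% = vehicle cell control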); conditions: HCT116 PTEN-deleted viability, 60 h, at 10 µM, active compounds read low
[6] = RAM pathway blockade in budding yeast – dse1pr::URA3 reporter, 5-FOA selection, pilot screen (AID 869;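 active means inhibition over a set limit, the all-compound mean plus 3 SD, in both replicate runs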;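 further: 0% = DMSO wells with no growth and 100% = 10 µM 1-NA-PP1 with full growth; RAM network block rescues cells from 5-FOA so hits raise OD615 growth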); conditions: S. cerevisiae dse1pr::URA3 5-FOA growth, OD615, 2 d; at 10 µM; active compounds read high; strain carries analog-sensitive mutant Cbk1 kinase
[7] = RAM signaling pathway blockade in yeast – S. cerevisiae, Pdr1DBD-CYC8 efflux-inhibited sensitized strain, primary screen (AID 1298);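 further: 0% = DMSO untreated cells without growth and 100% = 10 µM 1-NA-PP1 full growth; higher means more yeast growth rescued from 5-FOA killing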; conditions: S. cerevisiae cbk1-as DSE1-URA3 strain, 5-FOA growth OD615, 2 d; at 50 µM; active compounds read high

O=C(NCS(=O)(=O)c1ccccc1)c1ccccc1
inactive: growth inhibition [1] -15.4% | growth inhibition [2] -4.22% | viability increase [3] -0.04% | viability [4] 101% | viability [5] 101% | inhibition [6] 0.675% | RAM network inhibition [7] 1.79%

O=C(CCn1c(=O)oc2ccccc21)NCCCN1CCCC1=O
inactive: growth inhibition [1] 4.51% | growth inhibition [2] 0.85% | viability increase [3] 1.26% | viability [4] 107% | viability [5] 98.5% | inhibition [6] 1.01% | RAM network inhibition [7] 0.46%

COc1cc(NC(=O)c2cc(C(C)C)on2)cc(OC)c1OC
inactive: growth inhibition [1] -12.3% | growth inhibition [2] 14.9% | viability increase [3] -1.85% | viability [4] 95.2% | viability [5] 94.5% | inhibition [6] -0.755% | RAM network inhibition [7] -0.99%

O=C(NCCCN1CCCC1)c1ccc(CS(=O)(=O)c2ccc(Br)cc2)o1
inactive: growth inhibition [1] -5.7% | growth inhibition [2] -13.3% | viability increase [3] -0.99% | viability [4] 90.6% | viability [5] 96.5% | inhibition [6] 1.63% | RAM network inhibition [7] 2.23%

CN(CC(=O)N1CCCCCC1)S(=O)(=O)c1cccc2cccnc12
inactive: growth inhibition [1] -6.24% | growth inhibition [2] -27% | viability increase [3] -4.51% | viability [4] 101% | viability [5] 82% | inhibition [6] 2.14% | RAM network inhibition [7] -1.18%

Cc1cccc(C2Nc3ccccc3C(=O)N2c2ccccc2)n1 (stereo not drawn)
inactive: growth inhibition [1] -13.9% | growth inhibition [2] -8.88% | viability increase [3] -2.08% | viability [4] 94.1% | viability [5] 101% | inhibition [6] 2.28% | RAM network inhibition [7] 2.46%

Cc1cc(CN2C(=O)c3ccccc3C2=O)cc(N2CCOCC2)c1
inactive: growth inhibition [1] -9.23% | growth inhibition [2] -10.3% | viability increase [3] -2.19% | viability [4] 95% | viability [5] 87.7% | inhibition [6] 0.76% | RAM network inhibition [7] 1.4%

N#CC1=C2C=CC=CN2CC1=O
inactive: growth inhibition [1] -23.9% | growth inhibition [2] -15.7% | viability increase [3] -2.42% | viability [4] 91.2% | viability [5] 93.1% | inhibition [6] 1.7% | RAM network inhibition [7] 2.23%

CN1/C(=C/C=N/n2cnnc2)C(C)(C)c2ccccc21
inactive: growth inhibition [1] -6.3% | growth inhibition [2] -17.9% | viability increase [3] -0.78% | viability [4] 98% | viability [5] 93.2% | inhibition [6] 0.465% | RAM network inhibition [7] 3.01%

COc1ccc(NC(=O)Nc2ccc3nccnc3c2)cc1
inactive: growth inhibition [1] -13.5% | growth inhibition [2] -17.2% | viability increase [3] -4.49% | viability [4] 67.5% | viability [5] 68.7% | inhibition [6] 1.81% | RAM network inhibition [7] 3.72%

CC1CCN(CC(O)COc2ccc(F)cc2)CC1 (stereo not drawn)
inactive: growth inhibition [1] -19.2% | growth inhibition [2] -16.5% | viability increase [3] -0.7% | viability [4] 96.4% | viability [5] 99.5% | inhibition [6] 0.515% | RAM network inhibition [7] 2.56%

CC1CC(C)CN(C(=O)c2cn(C)c3ccc(S(=O)(=O)N(C)C)cc3c2=O)C1 (stereo not drawn)
inactive: growth inhibition [1] -4.13% | growth inhibition [2] 14.5% | viability increase [3] -0.59% | viability [4] 114% | viability [5] 104% | inhibition [6] 2.47% | RAM network inhibition [7] 2.05%

COc1ccc(OCC(=O)N(C)Cc2ccccc2)cc1
inactive: growth inhibition [1] -3.42% | growth inhibition [2] 1.48% | viability increase [3] -2.43% | viability [4] 96% | viability [5] 91.7% | inhibition [6] 0.72% | RAM network inhibition [7] 0.61%

COC(=O)c1cc(COc2ccc3oc(C)c(C(=O)OC)c3c2)c(C)o1
inactive: growth inhibition [1] 4.47% | growth inhibition [2] -14.8% | viability increase [3] 0.77% | viability [4] 74.4% | viability [5] 74.5% | inhibition [6] 2.19% | RAM network inhibition [7] 3.15%

COc1ccccc1CNc1ncnc2c1cnn2-c1ccccc1
inactive: growth inhibition [1] -13.5% | growth inhibition [2] -7.05% | viability increase [3] -4.76% | viability [4] 74.2% | viability [5] 79% | inhibition [6] 0.575% | RAM network inhibition [7] 0.57%

CCC(C)Sc1nc2c(cnn2-c2ccc(C)c(C)c2)c(=O)[nH]1 (stereo not drawn)
inactive: growth inhibition [1] -5.49% | growth inhibition [2] 1.98% | viability increase [3] -3.4% | viability [4] 73% | viability [5] 75.9% | inhibition [6] 3.72% | RAM network inhibition [7] -0.06%

COc1ccc(OC)c2sc(NC(=O)CCS(=O)(=O)c3ccccc3)nc12
inactive: growth inhibition [1] -8.91% | growth inhibition [2] -10.2% | viability increase [3] -8.72% | viability [4] 36.1% | viability [5] 44.3% | inhibition [6] 4.41% | RAM network inhibition [7] 11%

O=C1c2ccccc2CCC1C(O)c1ccccn1 (stereo not drawn)
inactive: growth inhibition [1] -8.87% | growth inhibition [2] -15.8% | viability increase [3] -3.89% | viability [4] 95.5% | viability [5] 99.2% | inhibition [6] 2.49% | RAM network inhibition [7] 1.24%

Cc1c(C(=O)Nc2ccncc2)sc2nc(-c3ccccc3)cn12
inactive: growth inhibition [1] 0.39% | growth inhibition [2] 9.21% | viability increase [3] 2.2% | viability [4] 89.2% | viability [5] 89.2% | inhibition [6] 0.99% | RAM network inhibition [7] -1.99%

CCOc1ccc(C2c3c(oc4ccccc4c3=O)C(=O)N2c2ccccn2)cc1OC (stereo not drawn)
inactive: growth inhibition [1] -15.4% | growth inhibition [2] -25.5% | viability increase [3] -4.13% | viability [4] 92.3% | viability [5] 96.2% | inhibition [6] 1.44% | RAM network inhibition [7] 1.32%

COc1cccc(CNC(=O)Cn2cc3c(n2)CCCCC3)c1
inactive: growth inhibition [1] -12.5% | growth inhibition [2] -19.7% | viability increase [3] -1.29% | viability [4] 92.3% | viability [5] 85.9% | inhibition [6] 1.56% | RAM network inhibition [7] 1.81%

O=C(CCSc1nc(-c2ccc3c(c2)OCO3)cc(C(F)(F)F)n1)NCc1ccco1
inactive: growth inhibition [1] -4.51% | growth inhibition [2] -2.02% | viability increase [3] -2.85% | viability [4] 74.8% | viability [5] 74.6% | inhibition [6] 2.63% | RAM network inhibition [7] 2.97%

O=C(NCCCN1CCOCC1)C1CCC(=O)N1CCc1ccccc1 (stereo not drawn)
inactive: growth inhibition [1] -0.765% | growth inhibition [2] -7.29% | viability increase [3] -0.18% | viability [4] 103% | viability [5] 96.7% | inhibition [6] 3.66% | RAM network inhibition [7] 0.63%

CCOc1ccc(/C(=N\O)C(C)NO)cc1 (stereo not drawn)
inactive: growth inhibition [1] -16.4% | growth inhibition [2] -10.4% | viability increase [3] 1.06% | viability [4] 87.9% | viability [5] 97.1% | inhibition [6] 0.925% | RAM network inhibition [7] 3.88%
